According to ChEMBL document CHEMBL4359926, “Design, synthesis, and evaluation of potent novel peroxisome proliferator-activated receptor γ indole partial agonists” (Bioorg Med Chem Lett, 2019):
The source made the active and inactive calls. No cut-off for these calls is given here.

Experiments:
[1] = biological target: T1, Peroxisome proliferator-activated receptor gamma (Mus musculus, UniProt P37238); test: Induction of PPARgamma-mediated adipogenesis in mouse 3T3L1 cells assessed as upregulation of FABP4 mRNA expression at 10 uM by qRT-PCR analysis; assay type: cell-based
T1 sequence (P37238 whole entry): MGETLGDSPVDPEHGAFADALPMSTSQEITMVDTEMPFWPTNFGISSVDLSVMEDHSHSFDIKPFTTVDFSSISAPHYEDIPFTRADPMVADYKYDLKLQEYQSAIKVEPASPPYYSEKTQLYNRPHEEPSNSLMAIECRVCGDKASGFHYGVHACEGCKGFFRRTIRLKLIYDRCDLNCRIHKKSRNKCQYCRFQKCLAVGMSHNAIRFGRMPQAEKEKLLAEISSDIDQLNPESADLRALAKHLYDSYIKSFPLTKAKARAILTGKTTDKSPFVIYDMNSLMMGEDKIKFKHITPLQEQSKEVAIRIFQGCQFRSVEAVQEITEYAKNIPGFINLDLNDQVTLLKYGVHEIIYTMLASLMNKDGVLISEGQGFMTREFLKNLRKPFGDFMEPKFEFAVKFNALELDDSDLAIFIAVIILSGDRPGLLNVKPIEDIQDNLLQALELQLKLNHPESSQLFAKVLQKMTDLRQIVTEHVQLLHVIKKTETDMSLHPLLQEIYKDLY
In short: (§1)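 Confluent 3T3-L1 cells were differentiated in 10% FBS/DMEM with 0.5 mmol/L IBMX, 1 μmol/L dexamethasone and 10 μg/mL insulin plus compounds (10 μM) for 48 h, then 10 μg/mL insulin alone for another 48 h. RNA was extracted and analyzed by qRT-PCR (35 cycles). Relative mRNA was calculated by ΔΔCt normalized to TBP.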

[2] = biological target: T1, Peroxisome proliferator-activated receptor gamma; test: Induction of PPARgamma-mediated adipogenesis in mouse 3T3L1 cells assessed as increase in cell differentiation at 10 uM compound treatment renewed every 2 days and measured on day 7 by Oil-red O staining based assay; conditions: 48 h
In short: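 3T3-L1 cells were induced with DMEM/10% FBS containing 1 μg/ml insulin, 1 μM dexamethasone and 0.5 mM IBMX plus compounds (10 μM) for 48 h. They were then kept in maintenance DMEM/10% FBS with compounds, with medium renewed every 2 days. At day 7 cells were fixed in 4% formaldehyde for 30 min and stained with 0.3% Oil Red O for 1 h at 37 °C. Lipid droplets were viewed by microscopy; DMSO 0.1% final.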

[3] = biological target: T1, Peroxisome proliferator-activated receptor gamma; test: Induction of PPARgamma-mediated adipogenesis in mouse 3T3L1 cells assessed as upregulation of LPL mRNA expression at 10 uM by qRT-PCR analysis; assay type: cell-based; in short: as §1
[4] = biological target: T1, Peroxisome proliferator-activated receptor gamma; test: Induction of PPARgamma-mediated adipogenesis in mouse 3T3L1 cells assessed as upregulation of Glut4 mRNA expression at 10 uM by qRT-PCR analysis; assay type: cell-based; in short: as §1
[5] = biological target: T2, Peroxisome proliferator-activated receptor gamma (Mus musculus) (UniProt P37238); test: Partial agonist activity at PPARgamma in mouse 3T3-L1 cells assessed as decrease in PPARgamma S273 phosphorylation at 10 uM preincubated for 24 hrs followed by TNFalpha stimulation for 3 hrs by Western blotting analysis
T2 sequence (whole entry): T1 sequence (P37238 whole entry)

[6] = biological target: T3, PPARgamma2 (peroxisome proliferator-activated receptor gamma) (Homo sapiens, UniProt P37231); test: Transactivation activity at human PPARgamma2 cotransfected with PPRE X3-TK-luc in human HEK293 cells incubated for 24 hrs by luciferase reporter gene assay relative to rosiglitazone; assay type: cell-based
T3 sequence (P37231 whole entry): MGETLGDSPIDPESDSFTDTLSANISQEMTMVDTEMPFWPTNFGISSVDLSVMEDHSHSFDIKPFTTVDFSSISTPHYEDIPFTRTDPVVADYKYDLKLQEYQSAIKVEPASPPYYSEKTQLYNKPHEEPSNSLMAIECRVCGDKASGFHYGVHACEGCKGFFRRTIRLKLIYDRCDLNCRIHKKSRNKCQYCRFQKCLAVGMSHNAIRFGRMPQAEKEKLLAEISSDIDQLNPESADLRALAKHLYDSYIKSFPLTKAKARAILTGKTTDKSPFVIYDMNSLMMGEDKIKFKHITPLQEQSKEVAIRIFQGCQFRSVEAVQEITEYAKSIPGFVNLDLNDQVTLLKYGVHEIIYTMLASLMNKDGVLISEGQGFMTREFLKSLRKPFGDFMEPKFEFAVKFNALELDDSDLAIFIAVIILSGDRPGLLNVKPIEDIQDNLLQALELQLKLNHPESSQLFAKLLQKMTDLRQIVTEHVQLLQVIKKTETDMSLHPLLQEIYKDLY
In short: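 HEK-293 cells grown in DMEM with 4.5 g/liter glucose and 10% bovine calf serum at 37°C, 5% CO₂. Co-transfected with human PPARγ2 plasmid and PPRE X3-TK-luc, then left 16 h. Compounds at 100 to 0.001 μM (10-fold steps), 0.1% DMSO final, for 24 h. Lysate luciferase read by luminescence.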

[7] = biological target: T4, Peroxisome proliferator-activated receptor gamma (Homo sapiens, UniProt P37231); test: Displacement of fluormone PPAR green tracer ligand from recombinant GST-tagged PPARgamma ligand binding domain (unknown origin) incubated for 4 hrs by competitive fluorescence polarization binding assay
T4 sequence (P37231 whole entry): T3 sequence (P37231 whole entry)

[8] = biological target: T2, Peroxisome proliferator-activated receptor gamma (Mus musculus); test: Partial agonist activity at PPARgamma in mouse 3T3-L1 cells assessed as decrease in PPARgamma S273 phosphorylation by measuring upregulation of adipsin mRNA expression at 10 uM by qRT-PCR analysis; assay type: cell-based
[9] = biological target: T5, Peroxisome proliferator-activated receptor gamma (Homo sapiens) (UniProt P37231); test: Potency index, ratio of UHC1 IC50 to compound IC50 for displacement of fluormone PPAR green tracer ligand from recombinant GST-tagged PPARgamma ligand binding domain (unknown origin) incubated for 4 hrs by competitive fluorescence polarization binding assay
T5 sequence (whole entry): T3 sequence (P37231 whole entry)

[10] = biological target: T2, Peroxisome proliferator-activated receptor gamma (Mus musculus); test: Partial agonist activity at PPARgamma in mouse 3T3-L1 cells assessed as decrease in PPARgamma S273 phosphorylation by measuring upregulation of adiponectin mRNA expression at 10 uM by qRT-PCR analysis; assay type: cell-based
[11] = biological target: T2, Peroxisome proliferator-activated receptor gamma (Mus musculus); test: Partial agonist activity at PPARgamma in mouse 3T3L1 cells assessed as decrease in PPARgamma S273 phosphorylation by measuring upregulation of Car3 mRNA expression at 10 uM by qRT-PCR analysis; assay type: cell-based

| Compound | Emax at 24 h [6] | IC50 [7] | Ki [7] | further results |
| --- | --- | --- | --- | --- |
| CN(CCOc1ccc(CC2SC(=O)NC2=O)cc1)c1ccccn1 (configuration not stated) [ROSIGLITAZONE] | – | – | – | Activity [1]: Active; Activity [2]: Active; Activity [3]: Active; Activity [4]: Active; inhibition [5]: Active |
| Cc1c(C)n(Cc2cccc(C(F)(F)F)c2)c2ccc(C(=O)NCc3ccc4c(c3)OCO4)cc12 | 32% | 16 nM | – | – |
| Cc1c(C)n(Cc2ccc(-c3ccccc3C(=O)O)cc2)c2ccc(C(=O)NCCc3ccc(O)cc3)cc12 | 31% | 48 nM | 38 nM | – |
| Cc1c(C)n(Cc2cccc(C(F)(F)F)c2)c2ccc(C(=O)N[C@@H](Cc3ccc(O)cc3)C(=O)O)cc12 | 44% | 346 nM | 270 nM | – |
| COc1ccc(OC)c(CNC(=O)c2ccc3c(c2)c(C)c(C)n3Cc2cccc(C(F)(F)F)c2)c1 | 27% | 48 nM | 38 nM | – |
| Cc1c(C)n(Cc2ccc(-c3ccccc3C(=O)O)cc2)c2ccc(C(=O)NC3CCNCC3)cc12 | 17% | 41300 nM | 32200 nM | – |
| Cc1c(C)n(Cc2ccc(-c3ccccc3C(=O)O)cc2)c2ccc(C(=O)NCc3cccnc3)cc12 | 45% | 536 nM | 440 nM | inhibition [5]: Active |
| Cc1c(C)n(Cc2ccc(-c3ccccc3C(=O)O)cc2)c2ccc(C(=O)NCc3ccccn3)cc12 | 15% | 34 nM | 27 nM | – |
| Cc1c(C)n(Cc2ccc(-c3ccccc3C(=O)O)cc2)c2ccc(C(=O)NCC3CCNCC3)cc12 | 11% | 12100 nM | 9460 nM | – |
| COc1cc(CNC(=O)c2ccc3c(c2)c(C)c(C)n3Cc2ccc(-c3ccccc3C(=O)O)cc2)ccc1O | 15% | 17 nM | 13 nM | Activity [1]: Active; Activity [3]: Active; Activity [8]: Active; Ratio IC50 [9]: > 30; Activity [10]: Active; Activity [11]: Active; Activity [4]: Active; inhibition [5]: Active |
| Cc1c(C)n(Cc2ccc(-c3ccccc3C(=O)O)cc2)c2ccc(C(=O)NCc3cccc(OCC(=O)O)c3)cc12 | 56% | 66 nM | 52 nM | – |
| COc1cc(CNC(=O)c2ccc3c(c2)c(C)c(C)n3Cc2cccc(C(F)(F)F)c2)ccc1O | 46% | 10 nM | – | – |
| Cc1c(C)n(Cc2ccc(-c3ccccc3C(=O)O)cc2)c2ccc(C(=O)NCc3ccc4c(c3)OCO4)cc12 | 36% | 15 nM | 12 nM | – |
| Cc1c(C)n(Cc2cccc(C(F)(F)F)c2)c2ccc(C(=O)NCc3ccccn3)cc12 | 59% | 185 nM | 144 nM | – |
| Cc1c(C)n(Cc2ccc(-c3ccccc3C(=O)O)cc2)c2ccc(C(=O)NCc3ccc(S(N)(=O)=O)cc3)cc12 | 0% | 312 nM | 244 nM | – |
| Cc1c(C)n(Cc2ccc(-c3ccccc3C(=O)O)cc2)c2ccc(C(=O)O)cc12 | 16% | 4870 nM | 3800 nM | – |
